Tests used:
Rattus norvegicus [1] = test: Concentration was measured in kidney tissue of unfasted Fischer 344 rats administered intravenously after 4 hr (radiolabeled with [125I]-; type: ADME, organism-based; settings: in vivo, iv
Rattus norvegicus [2] = test: Concentration was measured in heart tissue of unfasted Fischer 344 rats administered intravenously after 30 minute (radiolabeled with [123I]-; type: ADME, organism-based; settings: in vivo, iv, 0.5 h
Rattus norvegicus [3] = test: Concentration was measured in mean heart/blood tissue of fasted Fischer 344 rats administered intravenously after 30 minute (radiolabeled with [123I]-; settings: in vivo, iv, 0.5 h
Rattus norvegicus [4] = test: (§1) Concentration was measured in tissue of unfasted Fischer 344 rats administered intravenously after 60 minute (radiolabeled with [125I]-; type: ADME, organism-based; settings: in vivo, iv, 1 h
Procedure, shortened: (§2)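 Female Fischer 344 rats, 10–12 weeks old (170–200 g), with food and water ad libitum, five per time point. The radioiodinated fatty acid was dissolved in ethanol, added to 6% BSA at ~40 °C (final 10% ethanol), filtered, and injected into a lateral tail vein (0.5 mL) under ether anesthesia. Blood was taken by cardiac puncture; organs were rinsed, blotted, weighed and gamma-counted against injectate standards. Output is % injected dose/g.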

Rattus norvegicus [5] = test: Concentration was measured in thyroid tissue of unfasted Fischer 344 rats administered intravenously after 30 minute (radiolabeled with [125I]-; type: ADME, organism-based, Thyroid gland; settings: in vivo, iv, 0.5 h, in the assay text read “fasted” for “unfasted”
Rattus norvegicus [6] = test: Concentration was measured in mean heart/blood tissue of fasted Fischer 344 rats administered intravenously after 5 minute (radiolabeled with [123I]-; settings: in vivo, iv, 5 min
Rattus norvegicus [7] = test: Concentration was measured in lungs tissue of unfasted Fischer 344 rats administered intravenously after 30 minute (radiolabeled with [125I]-; type: ADME, organism-based, Lung; settings: in vivo, iv, 0.5 h
Procedure, shortened: (§3)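 Female Fischer 344 rats, 10-12 weeks old, 170-200 g, with food and water ad libitum. The 125I-fatty acid was taken up in ethanol, added dropwise to stirred 6% BSA at ~40 °C (final ethanol 10%), filtered, and given as 0.5 mL via lateral tail vein under ether anesthesia. Rats were killed by cervical fracture; blood was taken by cardiac puncture. Organs were rinsed, blotted, weighed and gamma-counted against injectate standards to give %ID/g. Five rats per time point.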

Rattus norvegicus [8] = test: Concentration was measured in tissue of unfasted Fischer 344 rats administered intravenously after 60 minute (radiolabeled with [123I]-; type: ADME, organism-based; settings: in vivo, iv, 1 h
Rattus norvegicus [9] = test: Concentration was measured in heart tissue of unfasted Fischer 344 rats administered intravenously after 5 minute (radiolabeled with [123I]-; type: ADME, organism-based; settings: in vivo, iv, 5 min
Rattus norvegicus [10] = test: Concentration was measured in liver tissue f unfasted Fischer 344 rats administered intravenously after 30 minute (radiolabeled with [125I]-; type: ADME, organism-based; settings: in vivo, iv, 0.5 h; procedure, shortened: as §3
Rattus norvegicus [11] = test: Concentration was measured in lungs tissue of unfasted Fischer 344 rats administered intravenously after 5 minute (radiolabeled with [123I]-; type: ADME, organism-based, Lung; settings: in vivo, iv, 5 min
Rattus norvegicus [12] = test: Concentration was measured in lungs tissue of unfasted Fischer 344 rats administered intravenously after 30 minute (radiolabeled with [123I]-; type: ADME, organism-based, Lung; settings: in vivo, iv, 0.5 h
Rattus norvegicus [13] = test: Concentration was measured in lungs tissue of unfasted Fischer 344 rats administered intravenously after 60 minute (radiolabeled with [125I]-; type: ADME, organism-based, Lung; settings: in vivo, iv, 1 h; procedure, shortened: as §3
Rattus norvegicus [14] = test: Concentration was measured in thyroid tissue of fasted Fischer 344 rats administered intravenously after 30 minute (radiolabeled with [123I]-; settings: in vivo, iv, 0.5 h
Rattus norvegicus [15] = test: Concentration was measured in blood tissue of unfasted Fischer 344 rats administered intravenously after 60 minute (radiolabeled with [123I]-; type: ADME, organism-based; settings: in vivo, iv, 1 h
Rattus norvegicus [16] = test: Concentration was measured in thyroid tissue of unfasted Fischer 344 rats administered intravenously after 4 hr (radiolabeled with [125I]-; type: ADME, organism-based, Thyroid gland; settings: in vivo, iv
Rattus norvegicus [17] = test: Concentration was measured in mean heart/blood tissue of fasted Fischer 344 rats administered intravenously after 60 minute (radiolabeled with [125I]-; settings: in vivo, iv, 1 h
Rattus norvegicus [18] = test: Concentration was measured in kidney tissue of unfasted Fischer 344 rats administered intravenously after 4 hr (radiolabeled with [123I]-; type: ADME, organism-based; settings: in vivo, iv
Rattus norvegicus [19] = test: Concentration was measured in blood tissue of unfasted Fischer 344 rats administered intravenously after 4 hr (radiolabeled with [125I]-; type: ADME, organism-based; settings: in vivo, iv
Rattus norvegicus [20] = test: Concentration was measured in liver tissue of fasted Fischer 344 rats administered intravenously after 4 hr (radiolabeled with [125I]-; settings: in vivo, iv
Rattus norvegicus [21] = test: Concentration was measured in kidney tissue of unfasted Fischer 344 rats administered intravenously after 30 minute (radiolabeled with [123I]-; type: ADME, organism-based; settings: in vivo, iv, 0.5 h
Rattus norvegicus [22] = test: Concentration was measured in lungs tissue of unfasted Fischer 344 rats administered intravenously after 60 minute (radiolabeled with [123I]-; type: ADME, organism-based, Lung; settings: in vivo, iv, 1 h
Rattus norvegicus [23] = test: Concentration was measured in thyroid tissue of unfasted Fischer 344 rats administered intravenously after 5 minute (radiolabeled with [123I]-; type: ADME, organism-based, Thyroid gland; settings: in vivo, iv, 5 min
Rattus norvegicus [24] = test: Concentration was measured in liver tissue f unfasted Fischer 344 rats administered intravenously after 30 minute (radiolabeled with [123I]-; type: ADME, organism-based; settings: in vivo, iv, 0.5 h
Rattus norvegicus [25] = test: Concentration was measured in mean heart/blood tissue of fasted Fischer 344 rats administered intravenously after 5 minute (radiolabeled with [125I]-; settings: in vivo, iv, 5 min
Rattus norvegicus [26] = test: Concentration was measured in lungs tissue of unfasted Fischer 344 rats administered intravenously after 4 hr (radiolabeled with [125I]-; type: ADME, organism-based, Lung; settings: in vivo, iv
Rattus norvegicus [27] = test: Concentration was measured in heart tissue of unfasted Fischer 344 rats administered intravenously after 60 minute (radiolabeled with [125I]-; type: ADME, organism-based; settings: in vivo, iv, 1 h; procedure, shortened: as §3
Rattus norvegicus [28] = test: Concentration was measured in heart tissue of unfasted Fischer 344 rats administered intravenously after 4 hr (radiolabeled with [123I]-; type: ADME, organism-based; settings: in vivo, iv
Rattus norvegicus [29] = test: Concentration was measured in kidney tissue of unfasted Fischer 344 rats administered intravenously after 60 minute (radiolabeled with [125I]-; type: ADME, organism-based; settings: in vivo, iv, 1 h; procedure, shortened: as §3
Rattus norvegicus [30] = test: Concentration was measured in heart tissue of unfasted Fischer 344 rats, administered intravenous, after 5 minute (radiolabeled with [125I]-; type: ADME, organism-based; settings: in vivo, 5 min; procedure, shortened: as §3
Rattus norvegicus [31] = test: Concentration was measured in kidney tissue of unfasted Fischer 344 rats administered intravenously after 5 minute (radiolabeled with [123I]-; type: ADME, organism-based; settings: in vivo, iv, 5 min
Rattus norvegicus [32] = test: as §1; type: ADME, organism-based; settings: in vivo, iv, 1 h; procedure, shortened: as §2; remark: listed apart in the source
Rattus norvegicus [33] = test: Concentration was measured in blood tissue of unfasted Fischer 344 rats administered intravenously after 60 minute (radiolabeled with [125I]-; type: ADME, organism-based; settings: in vivo, iv, 1 h; procedure, shortened: as §3
Rattus norvegicus [34] = test: Concentration was measured in lungs tissue of unfasted Fischer 344 rats administered intravenously after 5 minute (radiolabeled with [125I]-; type: ADME, organism-based, Lung; settings: in vivo, iv, 5 min; procedure, shortened: as §3
Rattus norvegicus [35] = test: Concentration was measured in kidney tissue of unfasted Fischer 344 rats administered intravenously after 30 minute (radiolabeled with [125I]-; type: ADME, organism-based; settings: in vivo, iv, 0.5 h; procedure, shortened: as §3
Rattus norvegicus [36] = test: Concentration was measured in mean heart/blood tissue of unfasted Fischer 344 rats administered intravenously after 4 hr (radiolabeled with [125I]-; type: ADME, organism-based; settings: other tissue, iv
Rattus norvegicus [37] = test: Concentration was measured in mean heart/blood tissue of unfasted Fischer 344 rats administered intravenously after 4 hr (radiolabeled with [123I]-; type: ADME, organism-based; settings: in vivo, iv
Rattus norvegicus [38] = test: Concentration was measured in heart tissue of unfasted Fischer 344 rats administered intravenously after 4 hr (radiolabeled with [125I]-; type: ADME, organism-based; settings: in vivo, iv
Rattus norvegicus [39] = test: Concentration was measured in liver tissue of unfasted Fischer 344 rats administered intravenously after 4 hr (radiolabeled with [123I]-; type: ADME, organism-based; settings: in vivo, iv
Rattus norvegicus [40] = test: Concentration was measured in heart tissue of unfasted Fischer 344 rats administered intravenously after 30 minutes (radiolabeled with [125I]-; type: ADME, organism-based; settings: in vivo, iv, 0.5 h; procedure, shortened: as §3

Distribution (Rattus norvegicus [1]): 0.66%
Distribution (Rattus norvegicus [2]): 1.19%
Distribution (Rattus norvegicus [3]): 1.6%
Distribution (Rattus norvegicus [4]): 2.94%
Distribution (Rattus norvegicus [5]): 48.5%
Distribution (Rattus norvegicus [6]): 4.8%
Distribution (Rattus norvegicus [7]): 0.96%
Distribution (Rattus norvegicus [8]): 102%
Distribution (Rattus norvegicus [9]): 3.52%
Distribution (Rattus norvegicus [10]): 4.53%
Distribution (Rattus norvegicus [11]): 1.54%
Distribution (Rattus norvegicus [12]): 1.32%
Distribution (Rattus norvegicus [13]): 0.89%
Distribution (Rattus norvegicus [14]): 65.3%
Distribution (Rattus norvegicus [15]): 0.64%
Distribution (Rattus norvegicus [16]): 364%
Distribution (Rattus norvegicus [17]): 4.1%
Distribution (Rattus norvegicus [18]): 0.95%
Distribution (Rattus norvegicus [19]): 0.53%
Distribution (Rattus norvegicus [20]): 1.11%
Distribution (Rattus norvegicus [21]): 1.03%
Distribution (Rattus norvegicus [22]): 1.21%
Distribution (Rattus norvegicus [23]): 22.5%
Distribution (Rattus norvegicus [24]): 3.49%
Distribution (Rattus norvegicus [25]): 5.4%
Distribution (Rattus norvegicus [26]): 0.81%
Distribution (Rattus norvegicus [27]): 2.56%
Distribution (Rattus norvegicus [28]): 0.59%
Distribution (Rattus norvegicus [29]): 1.3%
Distribution (Rattus norvegicus [30]): 4.89%
Distribution (Rattus norvegicus [31]): 1.12%
Distribution (Rattus norvegicus [32]): 82.9%
Distribution (Rattus norvegicus [33]): 0.63%
Distribution (Rattus norvegicus [34]): 1.36%
Distribution (Rattus norvegicus [35]): 0.91%
Distribution (Rattus norvegicus [36]): 2.6%
Distribution (Rattus norvegicus [37]): 0.96%
Distribution (Rattus norvegicus [38]): 1.38%
Distribution (Rattus norvegicus [39]): 1.83%
Distribution (Rattus norvegicus [40]): 3.32%
Compound: CC(CCCCCCCCCCCCCC/C=C/I)CC(=O)O.O=C(O)CCCCCCCCCCCCCCCC/C=C/I (stereo not given)
